In ChEMBL document CHEMBL1128321, “Piperazinylalkyl heterocycles as potential antipsychotic agents” (J Med Chem, 1995):
pKi: −log10 of the molar value.

Columns and labels:
Rattus norvegicus [1] = test: Conditioned avoidance response activity was determined by the ability to block the conditioned avoidance of a foot shock at 15 mg/kg(ip); assay type: functional
Summary of the method: (§1)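 Male Fischer 344 rats (300–500 g) trained on a discrete-trial single-lever task, pressing the lever to avoid an impending shock; block of responding read at time of peak effect. Escape loss = percent of animals failing to escape the shock; >20% escape loss with CAR inhibition taken as potential for sedation.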

Rattus norvegicus [2] = test: Percentage of animals failing to escape shock was measured, affording a rough index for nonspecific sedation at 5 mg/kg(ip)
[3] = target: T1, 5-hydroxytryptamine receptor 1A (Rattus norvegicus, UniProt P19327); test: Binding affinity was determined against 5-hydroxytryptamine 1A receptor using […]
T1 sequence (P19327 whole entry): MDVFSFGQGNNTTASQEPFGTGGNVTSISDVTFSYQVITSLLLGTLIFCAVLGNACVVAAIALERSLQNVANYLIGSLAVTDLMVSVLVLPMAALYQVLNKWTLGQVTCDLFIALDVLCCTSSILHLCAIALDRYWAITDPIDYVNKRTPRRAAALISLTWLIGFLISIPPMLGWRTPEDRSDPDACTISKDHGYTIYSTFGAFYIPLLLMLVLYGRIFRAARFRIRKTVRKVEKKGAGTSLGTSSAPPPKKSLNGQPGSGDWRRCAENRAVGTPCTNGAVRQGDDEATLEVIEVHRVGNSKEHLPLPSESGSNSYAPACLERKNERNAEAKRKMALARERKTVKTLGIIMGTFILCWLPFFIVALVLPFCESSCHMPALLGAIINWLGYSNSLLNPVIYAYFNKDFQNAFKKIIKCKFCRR

Rattus norvegicus [4] = test: Conditioned avoidance response activity was determined by the ability to block the conditioned avoidance of a foot shock at 5 mg/kg(ip); assay type: functional; summary of the method: as §1
[5] = Stability half-life at pH-2; stable; assay type: physicochemical
Summary of the method: (§2)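 Half-life measured in solution at pH 2, about 3 × 10⁻³ M compound in citric acid–phosphate buffer at 22 °C.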

[6] = Stability half-life at pH-2; assay type: physicochemical; summary of the method: as §2

Row | pKi [3] | T1/2 [5] | half-life [6] | Structure (SMILES) | inhibition in vivo at 15 mg/kg (Rattus norvegicus [1]) | Esc loss (Rattus norvegicus [2]) | inhibition in vivo at 5 mg/kg (Rattus norvegicus [4])
1 | 8.72 |  |  | COc1ccccc1N1CCN(Cc2ccc(CN3C(=O)c4ccccc4C3=O)o2)CC1 | 3% | 0% | 
2 | 8.85 | Stable |  | COc1ccccc1N1CCN(CCc2ccc(CN3CCCCC3=O)n2C)CC1.O=C(O)CCC(=O)O |  | 4% | 23%
3 | 8.03 |  | 85 h | CC(C)Oc1ccccc1N1CCN(CCc2ccc(C(=O)C(=O)N3CCOCC3)n2C)CC1.O=C(O)CCC(=O)O |  | 0% | 2%
4 | 7.41 |  | 2.17 h | COc1ccccc1N1CCN(Cc2ccc(CN(C)S(=O)(=O)C(C)C)n2C)CC1.O=C(O)CCC(=O)O |  | 0% | 6%
5 | 7.32 |  | 382 h | CC(C)NC(=O)c1ccc(CN2CCN(c3ccccc3OC(C)C)CC2)n1C.O=C(O)CCC(=O)O |  | 0% | 1%
6 | 7.96 |  | 2.87 h | COc1ccccc1N1CCN(Cc2ccc(CN(C)S(C)(=O)=O)n2C)CC1.O=C(O)CCC(=O)O |  | 4% | 23%
7 | 7.92 |  | 1.17 h | CC(=O)N(C)Cc1ccc(CN2CCN(c3ccccc3OC(C)C)CC2)n1C.O=C(O)CCC(=O)O |  | 2% | 63%
8 |  |  | < 0.217 h | CC(C)Oc1ccccc1N1CCN(Cc2ccc(CCN3CCCCC3=O)n2C)CC1.Cl |  | 27% | 77%
9 | 8.24 |  |  | CC(C)Oc1ccccc1N1CCN(Cc2ccc(CN(C)S(=O)(=O)C(C)C)n2C)CC1.O=C(O)CCC(=O)O | 0% | 0% | 
10 |  |  | < 0.117 h | COc1ccccc1N1CCN(Cc2ccc(CCN3CCCCC3=O)n2C)CC1.Cl |  | 9% | 75%
11 | 7.68 | Stable |  | CC(C)Oc1ccccc1N1CCN(Cc2ccc(CN3CCCCC3=O)o2)CC1.O=C(O)CCC(=O)O |  | 0% | 46%
12 |  |  |  | COc1ccccc1N1CCN(Cc2ccc(CN(C(C)C)S(C)(=O)=O)n2C)CC1 |  | 0% | 1%
13 |  |  | 57.7 h | CC(C)Oc1ccccc1N1CCN(Cc2cc(CO)no2)CC1 |  | 1% | 29%
14 | 8.38 |  |  | CC(C)Oc1ccccc1N1CCN(Cc2ccc(C(=O)N3CCCCC3)s2)CC1.O=C(O)CCC(=O)O |  | 18% | 56%
15 | 9.60 |  |  | CCCCC(=O)N(C)Cc1ccc(CN2CCN(c3ccccc3OC(C)C)CC2)n1C.O=C(O)CCC(=O)O |  | 0% | 4%
16 | 7.29 |  | 10.5 h | CC(C)Oc1ccccc1N1CCN(Cc2ccc(CN3CCCCCC3=O)o2)CC1.O=C(O)CCC(=O)O | 83% | 1% | 
17 | 7.24 |  | 72.4 h | CNC(=O)c1ccc(CN2CCN(c3ccccc3OC(C)C)CC2)n1C.O=C(O)CCC(=O)O |  | 0% | 15%
18 | 8.60 |  |  | CC(C)Oc1ccccc1N1CCN(Cc2cc(C(=O)N3CCCCC3)cs2)CC1.Cl |  | 34% | 72%
19 | 8.33 |  |  | CC(C)Oc1ccccc1N1CCN(Cc2ccc(CN(C(=O)C3CCCCC3)C(C)C)n2C)CC1.O=C(O)CCC(=O)O |  | 0% | 13%
20 | 7.57 |  |  | COc1ccccc1N1CCN(Cc2ccc(CN3CCCCCC3=O)o2)CC1.O=C(O)CCC(=O)O | 93% | 11% | 
21 | 7.96 |  |  | COc1ccccc1N1CCN(Cc2ccc(CN(C(=O)C3CCCCC3)C(C)C)n2C)CC1.O=C(O)CCC(=O)O |  | 26% | 36%
22 | 6.08 |  | 70.3 h | CC(C)Oc1ccccc1N1CCN(Cc2cccc(CN3CCCCC3=O)n2)CC1.Cl |  | 15% | 85%
23 | 7.60 |  |  | COc1ccccc1N1CCN(CCc2ccc(C(=O)C(=O)N3CCCCC3)n2C)CC1.O=C(O)CCC(=O)O |  | 26% | 45%
24 |  |  |  | COc1ccccc1N1CCN(Cc2ccc(CN(Cc3ccccc3)C(=O)c3ccccc3)n2C)CC1.O=C(O)CCC(=O)O |  | 0% | 8%
25 | 8.15 |  | 3.7 h | CCCCS(=O)(=O)N(C)Cc1ccc(CN2CCN(c3ccccc3OC)CC2)n1C.O=C(O)CCC(=O)O |  | 1% | 7%

Row | pKi [3] | T1/2 [5] | half-life [6] | Structure (SMILES) | inhibition in vivo at 15 mg/kg (Rattus norvegicus [1]) | Esc loss (Rattus norvegicus [2]) | inhibition in vivo at 5 mg/kg (Rattus norvegicus [4])
26 | 8.35 |  |  | CCCCC(=O)N(C)Cc1ccc(CN2CCN(c3ccccc3OC)CC2)n1C.O=C(O)CCC(=O)O |  | 1% | 2%
27 | 10.15 |  |  | O=C(O)CCC(=O)O.O=C1CCCCN1Cc1ccc(CN2CCN(c3cccc4ccoc34)CC2)s1 |  | 5% | 63%
28 | 8.72 |  |  | CC(C)Oc1ccccc1N1CCN(Cc2ccc(CN(C(=O)C(C)C)C(C)C)n2C)CC1.O=C(O)CCC(=O)O |  | 0% | 0%
29 | 7.41 |  |  | COc1ccccc1N1CCN(Cc2ccc(CN(C)C(C)=O)n2C)CC1.O=C(O)CCC(=O)O |  | 2% | 52%
30 | 8.82 | Stable |  | CC(C)Oc1ccccc1N1CCN(CCc2ccc(CN3CCCCC3=O)n2C)CC1.O=C(O)CCC(=O)O |  | 19% | 82%
31 |  |  |  | CCCN(Cc1ccc(CN2CCN(c3ccccc3OC)CC2)n1C)S(=O)(=O)c1ccccc1 | 0% | 0% | 
32 |  |  |  | CC(C)Oc1ccccc1N1CCN(Cc2ccc(C(=O)N3CCCCC3)n2C)CC1.Cl | 56% | 5% | 
33 | 9.39 |  |  | CC(C)Oc1ccccc1N1CCN(Cc2cc(C(=O)N3CCCCCC3)cs2)CC1.Cl |  | 4% | 45%
34 |  |  |  | CC(C)Oc1ccccc1N1CCN(Cc2cccc(C(=O)N3CCCCC3)c2)CC1 [MAZAPERTINE] |  |  | 98%
35 |  |  | 3.7 h | CC(C)Oc1ccccc1N1CCN(Cc2ccc(CN(C)S(C)(=O)=O)n2C)CC1.O=C(O)CCC(=O)O |  | 0% | 8%
36 | 8.49 |  |  | CC(C)Oc1ccccc1N1CCN(Cc2ccc(C(=O)N3CCCCCC3)s2)CC1.Cl |  | 3% | 8%
37 |  |  |  | COc1ccccc1N1CCN(Cc2ccc(CNC(C)=O)n2C)CC1.O=C(O)CCC(=O)O |  | 3% | 14%
38 | 9.08 |  | 1.07 h | CC(C)Oc1ccccc1N1CCN(Cc2ccc(CN(C)C(=O)C(C)C)n2C)CC1.O=C(O)CCC(=O)O |  | 0% | 3%
39 |  |  |  | COc1ccccc1N1CCN(Cc2ccc(CN(Cc3ccccc3)C(C)=O)n2C)CC1.O=C(O)CCC(=O)O |  | 0% | 3%
40 | 8.51 |  |  | CC(C)Oc1ccccc1N1CCN(Cc2ccc(CN3CCCCC3=O)s2)CC1.Cl |  | 3% | 58%
41 | 8.00 |  |  | CC(C)Oc1ccccc1N1CCN(CC2CC(CN3CCCCC3=O)=NO2)CC1 (stereo unspecified) |  | 20% | 69%
42 | 7.92 | Stable |  | CC(C)Oc1ccccc1N1CCN(CCc2ccc(C(=O)C(=O)N3CCCCCC3)n2C)CC1.O=C(O)CCC(=O)O |  | 0% | 1%
43 | 7.42 |  |  | COc1ccccc1N1CCN(Cc2ccc(CN3CCCCC3=O)o2)CC1.O=C(O)CCC(=O)O | 10% | 0% | 
44 | 6.61 | Stable |  | CNC(=O)c1ccc(CN2CCN(c3ccccc3OC)CC2)n1C.O=C(O)CCC(=O)O |  | 0% | 22%
45 | 7.80 |  |  | COc1ccccc1N1CCN(Cc2ccc(CN(C(C)=O)C(C)C)n2C)CC1.O=C(O)CCC(=O)O |  | 0% | 8%
46 | 7.03 |  | 18.3 h | CC(C)Oc1ccccc1N1CCN(Cc2cc(CN3CCCCC3=O)no2)CC1.Cl |  | 0% | 0%
47 | 8.64 | Stable |  | CC(C)Oc1ccccc1N1CCN(CCc2ccc(C(=O)C(=O)N3CCCCC3)n2C)CC1.O=C(O)CCC(=O)O |  | 1% | 16%
48 | 6.92 |  | 60.9 h | CC(C)Oc1ccccc1N1CCN(CC2CC(CO)=NO2)CC1 (stereo unspecified) |  | 26% | 96%
49 | 9.20 |  |  | Cl.O=C(c1ccc(CN2CCN(c3cccc4ccoc34)CC2)s1)N1CCCCC1 |  | 0% | 3%
50 | 7.74 |  | 2.5 h | CCCCS(=O)(=O)N(C)Cc1ccc(CN2CCN(c3ccccc3OC(C)C)CC2)n1C.O=C(O)CCC(=O)O |  | 0% | 2%
